Measurements taken from ChEMBL document CHEMBL3877276, “Design, synthesis, and biological evaluation of cyclic-indole derivatives as anti-tumor agents via the inhibition of tubulin polymerization” (Eur J Med Chem, 2017).
The source made the active and inactive calls. The rule behind the calls is not given here.

Legend:
[1] = Antiproliferative activity against human Bel7402 cells measured after 48 hrs by MTT assay; type: functional, cell-based; details: Bel-7402, 48 h
[2] = Antiproliferative activity against human LoVo cells measured after 48 hrs by MTT assay; type: functional, cell-based
[3] = Antiproliferative activity against human MCF7 cells measured after 48 hrs by MTT assay; type: functional, cell-based; details: MCF7, 48 h
[4] = Antiproliferative activity against human A549 cells measured after 48 hrs by MTT assay; type: functional, cell-based; details: A549, 48 h
[5] = Antiproliferative activity against human HeLa cells measured after 48 hrs by MTT assay; type: functional, cell-based
[6] = Antiproliferative activity against human PC3 cells measured after 48 hrs by MTT assay; type: functional, cell-based; details: PC-3, 48 h
[7] = Antiproliferative activity against human A2780 cells measured after 48 hrs by MTT assay; type: functional, cell-based; details: A2780, 48 h
[8] = Inhibition of porcine brain tubulin polymerization measured every 60 secs for 90 mins by fluorescence assay; set-up: species or system Sus scrofa
Summary of the method: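 Porcine brain tubulin in a fluorescence kit. Reaction mix: 80.0 mM PIPES sesquisodium (pH 6.9), 2.0 mM MgCl2, 0.5 mM EGTA, 1 mM GTP, 10.2% glycerol. Compound added and mix pre-warmed 1 min at 37 °C, then tubulin added to start. Fluorescence (ex 340, em 410 nm) read every 60 s for 90 min. IC50 from area under curve, three independent experiments.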

[9] = Antiproliferative activity against HUVEC in presence of fetal calf serum and absence of growth factor measured after 48 hrs by MTT assay; type: cell-based; details: Homo sapiens
Summary of the method: (§1)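 Cells in log phase plated at 5×10^3 cells/well, grown 24 h at 37 °C, 5% CO2, then exposed to a range of compound concentrations for 48 h. MTT (5 mg/mL stock) added, formazan dissolved in DMSO, absorbance read at 570 nm. IC50 from nonlinear regression, at least three independent experiments. Quiescent HUVECs kept in endothelial medium with 0.5% fetal calf serum, no growth factor.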

[10] = Cell cycle arrest in human A549 cells assessed as accumulation at G2/M phase at 50 nM measured after 24 hrs by propidium iodide staining based flow cytometry relative to control; type: functional
Summary of the method: (§2)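 A549 seeded at 3×10^5 cells/well and treated 24 or 48 h. Trypsinized, fixed in 70% ethanol at 4 °C overnight, RNase A 37 °C 30 min, then PI 4 °C 30 min. DNA content of 10,000 events read by flow cytometry at 488 nm. Three repeats.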

A549 [11] = assay: Induction of apoptosis in human A549 cells assessed as late and early apoptotic cells at 50 nM measured after 24 hrs by Annexin-V-FITC/propidium iodide staining based flow cytometry (reference value: 0.63 %); type: functional
Summary of the method: (§3)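 A549 seeded at 3×10^5 cells/well and treated at 10, 20 or 50 nM for 24 or 48 h, then harvested. Annexin V-FITC in HEPES 10 mM/NaCl 140 mM/CaCl2 2.5 mM (pH 7.4) 15 min at room temperature, then PI 10 min. About 10,000 events by flow cytometry, quadrants scored as early or late apoptotic. Three repeats.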

A549 [12] = assay: Induction of apoptosis in human A549 cells assessed as late and early apoptotic cells at 20 nM measured after 48 hrs by Annexin-V-FITC/propidium iodide staining based flow cytometry (reference value: 0.63 %); type: functional; summary of the method: as §3
A549 [13] = assay: Induction of apoptosis in human A549 cells assessed as late and early apoptotic cells at 50 nM measured after 48 hrs by Annexin-V-FITC/propidium iodide staining based flow cytometry (reference value: 0.63 %); type: functional; summary of the method: as §3
A549 [14] = assay: Cytotoxicity against human A549 cells assessed as change in cell morphology at 20 to 200 nM measured after 48 hrs by phase contrast microscopy; type: functional, cell-based
Summary of the method: (§4)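 A549 cells and quiescent HUVECs (0.5% fetal calf serum, no growth factor) treated at 20 and 200 nM for 48 h. Morphology (rounding, shrinkage, blebbing, detachment) inspected by microscopy.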

[15] = Cytotoxicity against HUVEC assessed as change in cell morphology at 20 nM in presence of fetal calf serum and absence of growth factor measured after 48 hrs by phase contrast microscopy; type: toxicity, cell-based; details: human, 0.02 µM; summary of the method: as §4
[16] = Cell cycle arrest in human A549 cells assessed as accumulation at G2/M phase at 25 nM measured after 24 hrs by propidium iodide staining based flow cytometry relative to control; type: functional; summary of the method: as §2
A549 [17] = assay: Induction of apoptosis in human A549 cells assessed as late and early apoptotic cells at 10 nM measured after 24 hrs by Annexin-V-FITC/propidium iodide staining based flow cytometry (reference value: 0.63 %); type: functional; summary of the method: as §3
[18] = Antiproliferative activity against human BJ cells measured after 48 hrs by MTT assay; type: cell-based; summary of the method: as §1
A549 [19] = assay: Induction of apoptosis in human A549 cells by Annexin-V-FITC/propidium iodide staining based flow cytometry; type: functional, cell-based; summary of the method: as §3
[20] = Selectivity ratio of IC50 for HUVEC in presence of fetal calf serum and absence of growth factor to IC50 for human A549 cells; type: cell-based; details: HUVEC versus A549 cells, read-out: Ratio IC50
Summary of the method: (§5)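 Ratio = IC50 in the normal line (HUVEC quiescent in 0.5% fetal calf serum without growth factor, MCF-10A, BJ or HLF) divided by IC50 in A549.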

[21] = Cytotoxicity against HUVEC assessed as change in cell morphology at 200 nM in presence of fetal calf serum and absence of growth factor measured after 48 hrs by phase contrast microscopy; type: toxicity, cell-based; details: human, 0.2 µM; summary of the method: as §4
[22] = Selectivity ratio of IC50 for human BJ cells to IC50 for human A549 cells; type: ADME, cell-based; details: BJ cells versus A549 cells, read-out: Ratio IC50; summary of the method: as §5
A549 [23] = assay: Disruption of cellular microtubule network in human A549 cells assessed as blockade of cell mitosis measured after 12 hrs by Hochest 33342 staining based laser confocal microscopy
[24] = Antiproliferative activity against human MCF10A cells measured after 48 hrs by MTT assay; type: cell-based; details: MCF-10A; summary of the method: as §1
A549 [25] = assay: Induction of apoptosis in human A549 cells assessed as late and early apoptotic cells at 10 nM measured after 48 hrs by Annexin-V-FITC/propidium iodide staining based flow cytometry (reference value: 0.63 %); type: functional; summary of the method: as §3
[26] = Cell cycle arrest in human A549 cells assessed as accumulation at G2/M phase at 10 nM measured after 24 hrs by propidium iodide staining based flow cytometry relative to control; type: functional; summary of the method: as §2
[27] = Selectivity ratio of IC50 for human MCF10A cells to IC50 for human A549 cells; type: ADME, cell-based; details: MCF10A cells versus A549 cells, read-out: Ratio IC50; summary of the method: as §5
A549 [28] = assay: Induction of apoptosis in human A549 cells assessed as late and early apoptotic cells at 20 nM measured after 24 hrs by Annexin-V-FITC/propidium iodide staining based flow cytometry (reference value: 0.63 %); type: functional; summary of the method: as §3
A549 [29] = assay: Disruption of cellular microtubule network in human A549 cells measured after 12 hrs by Hochest 33342 staining based laser confocal microscopy; type: cell-based
[30] = Selectivity ratio of IC50 for HLF to IC50 for human A549 cells; type: ADME, cell-based; details: HLF versus A549 cells, read-out: Ratio IC50; summary of the method: as §5
[31] = Cell cycle arrest in human A549 cells assessed as reduction in G1 phase at 10 to 50 nM measured after 24 to 48 hrs by propidium iodide staining based flow cytometry; type: functional; summary of the method: as §2
[32] = Antiproliferative activity against HLF measured after 48 hrs by MTT assay; details: Homo sapiens; summary of the method: as §1

Compound: COc1cc(C2=CCc3c2ccc2c3ccn2C)cc(OC)c1OC
- IC50 [1]: 561 nM
- IC50 [2]: 297 nM
- IC50 [3]: 449 nM
- IC50 [4]: 149 nM
- IC50 [5]: 326 nM
- IC50 [6]: 412 nM
- IC50 [7]: 186 nM

Compound: CCCn1ccc2c3c(ccc21)C(c1cc(OC)c(OC)c(OC)c1)=CCCC3
- IC50 [1]: 480 nM
- IC50 [2]: 690 nM
- IC50 [3]: 780 nM
- IC50 [4]: 520 nM
- IC50 [5]: 600 nM
- IC50 [6]: 690 nM
- IC50 [7]: 240 nM

Compound: COC(=O)C(=O)c1cn(C)c2ccc3c(c12)CCCC=C3c1cc(OC)c(OC)c(OC)c1
- IC50 [1]: > 10000 nM
- IC50 [2]: > 10000 nM
- IC50 [3]: > 10000 nM
- IC50 [4]: > 10000 nM
- IC50 [5]: > 10000 nM
- IC50 [6]: > 10000 nM
- IC50 [7]: > 10000 nM

Compound: COc1cc(C2=CCCCc3c2ccc2c3c(C=O)cn2C)cc(OC)c1OC
- IC50 [8]: 470 nM
- IC50 [1]: 49 nM
- IC50 [2]: 52 nM
- IC50 [3]: 59 nM
- IC50 [4]: 29 nM
- IC50 [5]: 41 nM
- IC50 [6]: 31 nM
- IC50 [7]: 33 nM

Compound: COc1ccc(/C=C\c2cc(OC)c(OC)c(OC)c2)cc1O [COMBRETASTATIN A4]
- IC50 [8]: 1120 nM
- IC50 [1]: 13 nM
- IC50 [2]: 17 nM
- IC50 [3]: 29 nM
- IC50 [4]: 10 nM
- IC50 [5]: 12 nM
- IC50 [6]: 26 nM

Compound: COc1cc(C2=CCCCc3c2ccc2c3c(CO)cn2C)cc(OC)c1OC
- IC50 [8]: 410 nM
- IC50 [1]: 46 nM
- IC50 [2]: 32 nM
- IC50 [3]: 63 nM
- IC50 [4]: 43 nM
- IC50 [5]: 33 nM
- IC50 [6]: 49 nM
- IC50 [7]: 31 nM

Compound: CCn1ccc2c3c(ccc21)C(c1cc(OC)c(OC)c(OC)c1)=CCCC3
- IC50 [1]: 66 nM
- IC50 [2]: 39 nM
- IC50 [3]: 79 nM
- IC50 [4]: 56 nM
- IC50 [5]: 61 nM
- IC50 [6]: 85 nM
- IC50 [7]: 32 nM

Compound: COc1cc(C2CCCCc3c2ccc2c3ccn2C)cc(OC)c1OC (stereo not given)
- IC50 [9]: 213 nM
- Activity [10]: 72.1%
- Activity (A549 [11]): 59.8%
- Activity (A549 [12]): 58.4%
- Activity (A549 [13]): 60.2%
- Activity (A549 [14]): Active
- Activity [15]: Non-Toxic
- Activity [16]: 55.1%
- IC50 [8]: 150 nM
- Activity (A549 [17]): 22.8%
- IC50 [1]: 39 nM
- IC50 [18]: 1210 nM
- Activity (A549 [19]): Dose-dependent effect
- IC50 [2]: 49 nM
- selectivity ratio [20]: 9.68
- Activity [21]: Toxic
- selectivity ratio [22]: 55
- Activity (A549 [23]): Active
- IC50 [24]: 672 nM
- Activity (A549 [25]): 41.4%
- Activity [26]: 41%
- IC50 [3]: 51 nM
- IC50 [4]: 22 nM
- IC50 [5]: 56 nM
- selectivity ratio [27]: 30.5
- Activity (A549 [28]): 39.6%
- IC50 [6]: 47 nM
- Activity (A549 [29]): Active
- IC50 [7]: 37 nM
- selectivity ratio [30]: 76.1
- Activity [31]: Active
- IC50 [32]: 1670 nM

Compound: COc1cc(C2=CCCCc3c2ccc2c3CCN2)cc(OC)c1OC
- IC50 [1]: 797 nM
- IC50 [2]: 1120 nM
- IC50 [3]: 812 nM
- IC50 [4]: 312 nM
- IC50 [5]: 701 nM
- IC50 [6]: 741 nM
- IC50 [7]: 597 nM

Compound: COc1cc(C2=CCCCc3c2ccc2c3ccn2C)cc(OC)c1OC
- IC50 [8]: 580 nM
- IC50 [1]: 78 nM
- IC50 [2]: 47 nM
- IC50 [3]: 69 nM
- IC50 [4]: 49 nM
- IC50 [5]: 56 nM
- IC50 [6]: 93 nM
- IC50 [7]: 44 nM

Compound: COc1cc(C2=CCCCc3c2ccc2c3CCN2C)cc(OC)c1OC
- IC50 [8]: 1040 nM
- IC50 [1]: 61 nM
- IC50 [2]: 79 nM
- IC50 [3]: 58 nM
- IC50 [4]: 56 nM
- IC50 [5]: 45 nM
- IC50 [6]: 77 nM
- IC50 [7]: 69 nM

Compound: COc1cc(C2=CCCCc3c2ccc2[nH]ccc32)cc(OC)c1OC
- IC50 [1]: 620 nM
- IC50 [2]: 520 nM
- IC50 [3]: 1560 nM
- IC50 [4]: 451 nM
- IC50 [5]: 790 nM
- IC50 [6]: 980 nM
- IC50 [7]: 1010 nM

Compound: COc1cc(C2=CCCCc3c2ccc2[nH]cc(C=O)c32)cc(OC)c1OC
- IC50 [1]: 1260 nM
- IC50 [2]: 1130 nM
- IC50 [3]: 2060 nM
- IC50 [4]: 470 nM
- IC50 [5]: 860 nM
- IC50 [6]: 950 nM
- IC50 [7]: 1020 nM
